In ChEMBL document CHEMBL4004786, “Nanomolar Antimalarial Agents against Chloroquine-Resistant Plasmodium falciparum from Medicinal Plants and Their Structure-Activity Relationships” (J Nat Prod, 2017):

Assays:
[1] = tested on: Plasmodium falciparum; assay: Antimalarial activity against chloroquine-resistant Plasmodium falciparum Dd2 assessed as parasite growth inhibition after 72 hrs by SYBR Green 1 assay; assay type: functional; conditions: Dd2, 72 h
Procedure, shortened: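 Viability was read by SYBR Green I DNA quantitation and normalized to DMSO-treated untreated controls. IC50 came from nonlinear regression, averaging at least three independent experiments run in triplicate, with standard deviations.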

[2] = Selectivity index, ratio of IC50 for human WI38 cells to IC50 for chloroquine-resistant Plasmodium falciparum Dd2; assay type: toxicity; conditions: read-out: Ratio IC50
[3] = tested on: WI-38; assay: Cytotoxicity against human WI38 cells after 24 hrs by resazurin assay; conditions: WI-38, 24 h

| SMILES | IC50 [1] [µM] | selectivity ratio [2] | IC50 [3] [µM] |
| --- | --- | --- | --- |
| CO[C@]12OC(=O)C(C)=C1C1=C3[C@](C)([C@@H]4C[C@@H]4[C@@]3(O)C[C@@H]3[C@]14OC(=O)C1=C4C[C@H]4[C@](O)(COC(=O)/C(C)=C/COC(=O)CCC(=O)OC1)[C@H]1C[C@H]1[C@]34C)[C@H]2O | > 25 | – | – |
| C=C1[C@H]2C[C@H]2[C@@]2(C)[C@H]1[C@@H](OC(C)=O)C1=C(C)C(=O)O[C@@]13C1=C4[C@](C)([C@@H]5C[C@@H]5[C@@]4(O)C[C@H]32)[C@@H](O)C(=O)/C1=C(/C)C(=O)OC | > 25 | – | – |
| COC(=O)/C(C)=C1\C(=O)[C@H](O)[C@]2(C)C3=C(C[C@@H]4[C@]5(OC(=O)C(CO)=C5C[C@H]5[C@H](COC(C)=O)[C@H]6C[C@H]6[C@]45C)[C@H]31)[C@H]1C[C@H]12 | 0.58 | – | – |
| COC(=O)CCC(=O)OCC1=C2C[C@H]3[C@](O)(COC(=O)/C=C(\C)C=O)[C@H]4C[C@H]4[C@]3(C)[C@@H]3CC4=C5[C@H](/C(=C(\C)C(=O)OC)C(=O)[C@H](O)[C@@]5(C)[C@@H]5C[C@H]45)[C@]23OC1=O | 0.0052 | 1700 | 8.84 |
| COC(=O)CCC(=O)OCC1=C2C[C@H]3[C@](O)(COC(=O)/C=C(\C)CO)[C@H]4C[C@H]4[C@]3(C)[C@@H]3C=C4C5=C(C6=C(C)C(=O)O[C@]6(O)[C@H](O)[C@@]5(C)[C@@H]5C[C@H]45)[C@]23OC1=O | 0.198 | – | – |
| COC(=O)/C(C)=C1\C(=O)[C@H](O)[C@]2(C)C3=C(C[C@@H]4[C@]5(OC(=O)C(CO)=C5C[C@H]5[C@](O)(CO)[C@H]6C[C@H]6[C@]45C)[C@H]31)[C@H]1C[C@H]12 | 4.6 | – | – |
| C=C1[C@H]2C[C@H]2[C@@]2(C)[C@H]1[C@@H](OC(C)=O)C1=C(C)C(=O)O[C@@]13C1=C4[C@@](C)(C(=O)[C@@]5(O)OC(=O)C(C)=C15)[C@@H]1C[C@@H]1[C@@]4(O)C[C@H]32 | > 25 | – | – |
| C=C1[C@H]2C[C@H]2[C@@]2(C)[C@H]1[C@@H](OC(C)=O)C1=C(C)C(=O)O[C@@]13C1=C4[C@](O)(C[C@H]32)[C@H]2C[C@H]2[C@]4(C)CC(=O)/C1=C(/C)C(=O)OC | > 25 | – | – |
| COC(=O)/C(C)=C1\C(=O)[C@H](O)[C@]2(C)C3=C(C[C@@H]4[C@]5(OC(=O)C(CO)=C5C[C@H]5[C@](O)(COC(=O)C=C(C)C)[C@H]6C[C@H]6[C@]45C)[C@H]31)[C@H]1C[C@H]12 | 0.211 | – | – |
| COC(=O)/C(C)=C1\C(=O)[C@H](O)[C@]2(C)C3=C1[C@]14OC(=O)C(C)=C1C[C@H]1[C@](O)(CO)[C@H]5C[C@H]5[C@]1(C)[C@@H]4C[C@]3(OO)[C@H]1C[C@H]12 | 5.3 | – | – |
| C=C1C(=O)O[C@]23C4=C5C(=O)[C@H](O)[C@]6(C)C4=C(C[C@H]2[C@]2(C)C(C[C@]13[C@]5(C)C(=O)OC)[C@](O)(COC(=O)/C(C)=C/C)[C@H]1C[C@H]12)[C@H]1C[C@H]16 (some centres undefined) | 4.7 | – | – |
| COC(=O)/C(C)=C1\C(=O)[C@H](O)[C@]2(C)C3=C1[C@]14OC(=O)C5=C1C[C@H]1[C@](O)(COC(=O)/C(C)=C/COC(=O)CCC(=O)OC5)[C@H]5C[C@H]5[C@]1(C)[C@@H]4C[C@]3(O)[C@H]1C[C@H]12 | > 25 | – | – |
| COC(=O)CCC(=O)OCC1=C2C[C@H]3[C@](O)(COC(=O)/C=C(\C)CO)[C@H]4C[C@H]4[C@]3(C)[C@@H]3C[C@@]4(OO)C5=C(/C(=C(\C)C(=O)OC)C(=O)[C@H](O)[C@@]5(C)[C@@H]5C[C@@H]54)[C@]23OC1=O | 0.043 | – | > 100 |
| COC(=O)/C(C)=C1\C(=O)[C@H](O)[C@]2(C)C3=C(C[C@@H]4[C@]5(OC(=O)C(CO)=C5C[C@H]5[C@H](CO)[C@H]6C[C@H]6[C@]45C)[C@H]31)[C@H]1C[C@H]12 | 11.4 | – | – |
| COC(=O)CCC(=O)OCC1=C2C[C@H]3[C@](O)(COC(=O)/C=C(\C)CO)[C@H]4C[C@H]4[C@]3(C)[C@@H]3C[C@@]4(OO)C5=C(C6=C(C)C(=O)O[C@]6(O)[C@H](O)[C@@]5(C)[C@@H]5C[C@@H]54)[C@]23OC1=O | 0.094 | – | – |
| C[C@@]12C=C3OC(=O)C(CO)=C3C[C@H]1[C@@H](CO)[C@H]1C[C@H]12 | > 25 | – | – |
| COC(=O)CCC(=O)OC/C(C)=C/C(=O)OC[C@]1(O)[C@H]2C[C@H]2[C@]2(C)[C@@H]3CC4=C5[C@H](/C(=C(\C)C(=O)OC)C(=O)[C@H](O)[C@@]5(C)[C@@H]5C[C@H]45)[C@@]34OC(=O)C(CO)=C4C[C@@H]12 | 0.019 | 163 | 3.09 |
| COC(=O)/C(C)=C1\C(=O)[C@H](O)[C@]2(C)C3=C(C[C@@H]4[C@]5(OC(=O)C(CO)=C5C[C@H]5[C@](O)(COC(=O)/C=C(\C)CO)[C@H]6C[C@H]6[C@]45C)[C@H]31)[C@H]1C[C@H]12 | 0.111 | – | – |

| SMILES | IC50 [1] [µM] | selectivity ratio [2] | IC50 [3] [µM] |
| --- | --- | --- | --- |
| CC1=C2CC3=C(C)[C@H]4C[C@H]4[C@]3(C)C[C@@H]2OC1=O | > 25 | – | – |
| C=C1[C@@H]2C[C@@H]2[C@]2(C)[C@@H]3CC4=C5[C@H](/C(=C(\C)C(=O)OC)C(=O)[C@H](O)[C@@]5(C)[C@@H]5C[C@H]45)[C@@]34OC(=O)C(C)=C4C[C@@H]12 | 1.5 | – | – |
| CC1=C2C3=C4[C@](C)([C@@H]5C[C@@H]5[C@@]4(O)C[C@@H]4[C@]35OC(=O)C3=C5C[C@H]5[C@](O)(COC(=O)/C=C(\C)COC(=O)CCC(=O)OC3)[C@H]3C[C@H]3[C@]45C)[C@@H](O)[C@@]2(O)OC1=O | 7.1 | – | – |
| COC(=O)/C(C)=C1\C(=O)[C@H](O)[C@]2(C)C3=C(C[C@@H]4[C@]5(OC(=O)C6=C5C[C@H]5[C@](O)(COC(=O)/C(C)=C/COC(=O)[C@@H](O)CC(=O)OC6)[C@H]6C[C@H]6[C@]45C)[C@H]31)[C@H]1C[C@H]12 | 0.013 | 134 | 1.74 |
| COC(=O)CCC(=O)OC/C(C)=C/C(=O)OC[C@]1(O)[C@H]2C[C@H]2[C@]2(C)[C@@H]3C[C@@]4(OO)C5=C(/C(=C(\C)C(=O)OC)C(=O)[C@H](O)[C@@]5(C)[C@@H]5C[C@@H]54)[C@@]34OC(=O)C(CO)=C4C[C@@H]12 | 0.03 | 18 | 0.53 |
| CC1=C2[C@H]3[C@@H]4C(=C[C@@H]5[C@]36OC(=O)C(CO)=C6C[C@H]3[C@](O)(COC(=O)/C=C(\C)CO)[C@H]6C[C@H]6[C@]53C)[C@H]3C[C@H]3[C@]4(C)[C@@H](O)[C@@]2(O)OC1=O | 9.9 | – | – |
| CC(=O)OC[C@H]1[C@H]2C[C@H]2[C@]2(C)C=C3OC(=O)C(CO)=C3C[C@@H]12 | > 25 | – | – |
| COC(=O)/C(C)=C1\C(=O)[C@H](O)[C@]2(C)C3=C(C[C@@H]4[C@]5(OC(=O)C(COC(C)=O)=C5C[C@H]5[C@](O)(COC(=O)C=C(C)C)[C@H]6C[C@H]6[C@]45C)[C@H]31)[C@H]1C[C@H]12 | 0.86 | – | – |
| COC(=O)/C(C)=C1\C(=O)[C@H](O)[C@]2(C)C3=C(C[C@@H]4[C@]5(OC(=O)C(C)=C5C[C@H]5[C@H](COC(C)=O)[C@H]6C[C@H]6[C@]45C)[C@H]31)[C@H]1C[C@H]12 | 1.8 | – | – |
| COC(=O)/C(C)=C1\C(=O)[C@H](O)[C@]2(C)C3=C1[C@]14OC(=O)C5=C1C[C@H]1[C@](O)(COC(=O)/C=C(\C)COC(=O)CCC(=O)OC5)[C@H]5C[C@H]5[C@]1(C)[C@@H]4C[C@]3(OO)[C@H]1C[C@H]12 | 0.474 | – | – |
| C[C@@H]1CC[C@H]2[C@@H](C)C(=O)O[C@@H]3O[C@@]4(C)CC[C@@H]1[C@]32OO4 [ARTEMISININ] | 0.004 | – | – |
| CC1=C2C3=C4[C@](C)([C@@H]5C[C@@H]5[C@@]4(O)C[C@@H]4[C@]35OC(=O)C3=C5C[C@H]5[C@](O)(COC(=O)/C(C)=C/COC(=O)CCC(=O)OC3)[C@H]3C[C@H]3[C@]45C)[C@@H](O)[C@@]2(O)OC1=O [CHLORAMULTILIDE C] | > 25 | – | – |
| C/C=C(\C)C(=O)OC[C@]1(O)[C@H]2C[C@H]2[C@]2(C)[C@@H]3C[C@@]4(O)C5=C(C6=C(C)C(=O)O[C@]6(O)[C@H](O)[C@@]5(C)[C@@H]5C[C@@H]54)[C@@]34OC(=O)C(CO)=C4C[C@@H]12 [CHLORAMULTILIDE D] | > 25 | – | – |
| C/C=C(\C)C(=O)OC[C@]1(O)[C@H]2C[C@H]2[C@]2(C)[C@@H]3CC4=C5[C@H](/C(=C(\C)C(=O)OC)C(=O)[C@H](O)[C@@]5(C)[C@@H]5C[C@H]45)[C@@]34OC(=O)C(C)=C4C[C@@H]12 [SARCANDROLIDE A] | 0.32 | – | – |
| COC(=O)/C(C)=C1\C(=O)[C@H](O)[C@]2(C)C3=C(C[C@@H]4[C@]5(OC(=O)C(CO)=C5C[C@H]5[C@](O)(COC(=O)/C(C)=C/CO)[C@H]6C[C@H]6[C@]45C)[C@H]31)[C@H]1C[C@H]12 [SARCANDROLIDE B] | 0.265 | – | – |
| C/C=C(\C)C(=O)OC[C@]1(O)[C@H]2C[C@H]2[C@]2(C)[C@@H]3C[C@@]4(O)C5=C(C6=C(C)C(=O)O[C@]6(O)[C@H](O)[C@@]5(C)[C@@H]5C[C@@H]54)[C@@]34OC(=O)C(COC(C)=O)=C4C[C@@H]12 [SARCANDROLIDE D] | > 25 | – | – |
| C/C=C(\C)C(=O)OC[C@]1(O)[C@H]2C[C@H]2[C@]2(C)[C@@H]3C[C@@]4(O)C5=C(/C(=C(\C)C(=O)OC)C(=O)[C@H](O)[C@@]5(C)[C@@H]5C[C@@H]54)[C@@]34OC(=O)C(COC(C)=O)=C4C[C@@H]12 [SARCANDROLIDE E] | > 25 | – | – |
